Rows were chosen to be rich in hits. Some 0.97% of all compounds tested hit in one or more screens of this group.
Dynein transport = inhibitors of GR-EGFP nuclear translocation, primary screen, dynein cargo transport inhibitor project, imaging, high-content, 3617.4 mouse cells; test concentration mostly 20 µM; stimulated with dexamethasone, 1 µM; active compounds read low; z-score, hits read low; 220,000 tested, 0.47% active; AID 1381, 2008;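 active = plate z-score of nuclear minus cytoplasmic receptor signal below a set negative limit, without overly bright fluorescence or cell loss, cut at about -3.5 in these data, passing the limit was not always enough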;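 also: z-score of nuclear minus cytoplasmic ring GR-EGFP intensity difference per well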
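Schedule: 48 h induction, then 1 h compound, then 30 min agonist, 37 °C. Buffer or medium: tetracycline-free induction medium containing charcoal-stripped FBS. Reagent: 1.0 µM final dexamethasone stimulus. Evaluation: nuclear versus cytoplasmic GR-EGFP signal, averaged per well. Signal: high-content fluorescence imaging after fixation.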
B2AR ag = beta2AR agonists driving receptor internalization, primary screen, cell-based, FAP fluorogen, flow cytometry; Beta-2 adrenergic receptor (Homo sapiens), P07550; Am2.2-beta2AR cells; response, % (no concentration beside the values); 340,000 tested, 0.43% active;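 active = response above a set limit, near 3 SD of response in nonfluorescent compounds, cut at about 42% in these data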
L929 necroptosis = inhibitors of zVAD-triggered necroptosis, primary screen, L929 cells. L929 zVAD necroptosis rescue, ATP luminescence, 24 h; with zVAD 60 µM. viability rescue, % at 10 µM. 220,000 tested, 0.38% active. AID 1377, 2008;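 active = activation, scaled between plate controls, above about 75%, limit read from the data; inactive = activation under that limit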
TNF death inh = inhibitors of TNF-alpha triggered necroptosis, primary screen, cell-based, Jurkat FADD-/-, single concentration | 220,000 tested, 0.068% active | Jurkat FADD-/- TNF necroptosis rescue, ATP luminescence, 24 h; 0 = TNF only, 100 = no-TNF cells | activation (protection from cell death), % at 10 µM;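 active = activation, meaning protection from cell death, of at least 50% relative to plate controls; inactive = activation below 50%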;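 also: necroptosis triggered by 40 ng/mL TNF-alpha added together with compound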
Mdm2 ligase inh = MDM2-luciferase reporter signal enhancers, primary screen, MDM2 E3 ligase inhibitor project, cell-based, luminescence, 1536-well | 210,000 tested, 0.11% active | cell-based MDM2 ubiquitination luciferase reporter, 2 h; 0 = plate control, 100 = twice control, blank-subtracted | E3 ubiquitin-protein ligase Mdm2 (Homo sapiens), Q00987 | signal enhancement, % at 5 µM;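 active = signal enhancement of 30% or more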;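 also: luminescence tracks abundance of the self-degrading MDM2-luciferase fusion protein; higher signal means inhibition of MDM2 E3 ligase activity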
Target sequence (Q00987 whole entry, looked up, the tested form may be a part): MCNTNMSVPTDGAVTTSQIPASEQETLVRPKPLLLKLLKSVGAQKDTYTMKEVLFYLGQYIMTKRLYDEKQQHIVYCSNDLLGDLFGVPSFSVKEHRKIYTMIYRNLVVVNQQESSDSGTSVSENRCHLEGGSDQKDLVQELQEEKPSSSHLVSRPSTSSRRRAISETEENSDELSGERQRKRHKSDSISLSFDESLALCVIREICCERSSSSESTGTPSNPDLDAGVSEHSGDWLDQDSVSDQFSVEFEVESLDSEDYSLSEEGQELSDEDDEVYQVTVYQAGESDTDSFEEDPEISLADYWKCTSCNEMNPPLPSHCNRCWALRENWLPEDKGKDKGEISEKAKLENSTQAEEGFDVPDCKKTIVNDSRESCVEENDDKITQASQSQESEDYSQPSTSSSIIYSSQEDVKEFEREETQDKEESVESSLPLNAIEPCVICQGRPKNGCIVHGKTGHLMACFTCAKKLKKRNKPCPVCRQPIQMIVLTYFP
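Assay system: stable mammalian line carrying autodegrading MDM2–luciferase fusion reporter; amount: 2000 cells seeded into each well; buffer or medium: DMEM; benchmarks: plate control and blank wells; signal: luciferase luminescence; timing: 2 h compound exposure at 37 °C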
Each line names hits and unclear results; the compound was inactive in the other large screens.

NC(N)=N/N=C/c1ccc(OCc2ccccc2Cl)cc1	B2AR ag 52.6
C[N+]1=C(/C=C/Nc2ccccc2Cl)C(C)(C)c2ccccc21	none
CC1(C)[N+]([O-])=C2C(=[N+]([O-])C1(C)C)c1ccccc1/C2=N\O	none
Cc1ccc(-c2cc(C(=O)Nc3cccnc3)c3ccccc3n2)o1	Dynein transport -4.45
N#Cc1ccc(Oc2cnccn2)cc1	none (no result: Dynein transport, L929 necroptosis, TNF death inh, Mdm2 ligase inh)
Cc1ccc2c(c1)C=CC(C)(C)S2=O (stereo unspecified)	Mdm2 ligase inh 118
CCOC(=O)CSc1nn(C)c(=S)s1	none
O=C1C=CC2(O[C@H](c3ccccc3)[C@@H](c3ccccc3)O2)[C@H](Sc2ccccc2O)C1	B2AR ag 42 (no result: Dynein transport, L929 necroptosis, TNF death inh, Mdm2 ligase inh)
CCN(Cc1cc2ccccc2[nH]c1=O)C(=O)c1cccnc1	none
O=C(CSc1ccc(-c2ccco2)nn1)NC1CCCC1	Mdm2 ligase inh 32
COc1ccc(-c2onc3ccc(Cl)cc23)cc1OC	L929 necroptosis 75.0 (no result: B2AR ag, Mdm2 ligase inh)
COc1ccc(N2C(=O)CC(Sc3nnc(-c4ccccc4)o3)C2=O)cc1 (stereo unspecified)	Dynein transport -4.12
CSCCC(NS(=O)(=O)c1ccc2c(c1)OCCO2)C(=O)N(C)Cc1ccc(F)cc1 (stereo unspecified)	none (no result: Dynein transport, L929 necroptosis, TNF death inh, Mdm2 ligase inh)
O=C(N/N=C1\CCCc2c1[nH]c1ccc(Cl)cc21)c1ccncc1	B2AR ag 45 (no result: Dynein transport, L929 necroptosis, TNF death inh, Mdm2 ligase inh)
O=[N+]([O-])c1c(Nc2ccccn2)cc(Cl)c2nonc12	B2AR ag 63
CNc1nc(Cl)nc2ncn(C)c12	none (no result: Dynein transport, L929 necroptosis, TNF death inh, Mdm2 ligase inh)
Cc1cccn2c(=O)c3cc(C(=O)NC(C)C)c(=N)n(Cc4ccncc4)c3nc12	none
CCOC(=O)CSC1=NC(=O)/C(=C/c2ccc(OC)cc2)S1	B2AR ag 69.4
Cc1ccccc1NC(=O)Nc1cnccn1	none (no result: Dynein transport, L929 necroptosis, TNF death inh, Mdm2 ligase inh)
CC1=NOC(=O)/C1=C\c1ccc(-c2cc(Cl)ccc2Cl)o1	B2AR ag 80.4
Cc1cc(C)cc(NC(=O)c2ccc(CSc3nnnn3C)cc2)c1	none
O=c1[nH]c2cc3c(cc2cc1CN(Cc1nnnn1CC1CCCO1)C1CCCC1)OCO3 (stereo unspecified)	Mdm2 ligase inh 30
COC(=O)c1ccc(COc2ccc(/C=C(\C#N)c3nc4ccccc4[nH]3)cc2OC)o1	B2AR ag 43
Cn1c(N)c(C(=O)CCl)c(=O)n(Cc2ccccc2)c1=O	Dynein transport -5.9 (no result: Mdm2 ligase inh)
Cc1nc2ncnn2c(C)c1CCC(=O)NC(C)CCc1ccco1 (stereo unspecified)	none
O=C(/C=C/c1ccc2c(c1)OCO2)NCCSCc1ccc(Cl)cc1Cl	B2AR ag 96
Cc1ccc(C(=O)/C=C/c2cn(CC(O)CN3CCOCC3)c3ccccc23)cc1 (stereo unspecified)	L929 necroptosis 77
COc1ccc(NC(=O)/C=C/c2ccc(Br)o2)cn1	none
N#Cc1cc2c(nc1SCC(N)=O)CCCCC2	none
CCCCc1ccc(NC(=S)Nc2ccc(Nc3ccc(OC)cc3)cc2)cc1	B2AR ag 56
CC(C)(C)OC(=O)N[C@@H](Cc1ccccc1)c1nnc(S(=O)(=O)Cc2ccccc2)o1	Dynein transport -4.31 (no result: B2AR ag)
CCCCCc1cc(=O)oc2c(C(CCN(CC)CC)c3cc(OC)c(OC)c(OC)c3)c(OC)cc(OC)c12 (stereo unspecified)	B2AR ag 44
Cc1cccc(N(C(=O)c2ccco2)C(C(=O)NC2CCCC2)c2cccnc2)c1C (stereo unspecified)	none (no result: Dynein transport, L929 necroptosis, TNF death inh, Mdm2 ligase inh)
NC(N)=N/N=C/c1ccccc1	none
COc1ccccc1/C=N/OC(=O)c1ccc(F)cc1	none
Cc1ccc(NC(=O)CSc2ccc(-c3cccnc3)nn2)cc1	none (no result: Dynein transport, L929 necroptosis, TNF death inh, Mdm2 ligase inh)

Source: PubChem BioAssay (several laboratories)
